Results on 14 compounds are retold here after PubChem BioAssay.

Test [1] in a line: reducers of endogenous Her2 protein level, primary screen, SKBR3 breast tumor cells, AlphaScreen, ATP viability (AID 461;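 active = Her2 level under about 52% in both replicate screens, with viability over 70% of control, limit read from the data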;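 as to Her2 level: lower value means less Her2 protein in the cells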;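 as to viability: percent of carrier control wells set as 100% viability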). The following applies: 18-24 h, measured here: SKBR3 viability, ATP luminescence, at 10 µM. (In Alpha technology, singlet oxygen from a donor bead excites a nearby acceptor bead.)
The target in test [2] is Receptor tyrosine-protein kinase erbB-2 (Homo sapiens) (UniProt P04626). The description is as above. To be noted: 18-24 h, at 10 µM, stronger effect = lower value.
Chain of Receptor tyrosine-protein kinase erbB-2 (Homo sapiens) (P04626 whole entry, looked up): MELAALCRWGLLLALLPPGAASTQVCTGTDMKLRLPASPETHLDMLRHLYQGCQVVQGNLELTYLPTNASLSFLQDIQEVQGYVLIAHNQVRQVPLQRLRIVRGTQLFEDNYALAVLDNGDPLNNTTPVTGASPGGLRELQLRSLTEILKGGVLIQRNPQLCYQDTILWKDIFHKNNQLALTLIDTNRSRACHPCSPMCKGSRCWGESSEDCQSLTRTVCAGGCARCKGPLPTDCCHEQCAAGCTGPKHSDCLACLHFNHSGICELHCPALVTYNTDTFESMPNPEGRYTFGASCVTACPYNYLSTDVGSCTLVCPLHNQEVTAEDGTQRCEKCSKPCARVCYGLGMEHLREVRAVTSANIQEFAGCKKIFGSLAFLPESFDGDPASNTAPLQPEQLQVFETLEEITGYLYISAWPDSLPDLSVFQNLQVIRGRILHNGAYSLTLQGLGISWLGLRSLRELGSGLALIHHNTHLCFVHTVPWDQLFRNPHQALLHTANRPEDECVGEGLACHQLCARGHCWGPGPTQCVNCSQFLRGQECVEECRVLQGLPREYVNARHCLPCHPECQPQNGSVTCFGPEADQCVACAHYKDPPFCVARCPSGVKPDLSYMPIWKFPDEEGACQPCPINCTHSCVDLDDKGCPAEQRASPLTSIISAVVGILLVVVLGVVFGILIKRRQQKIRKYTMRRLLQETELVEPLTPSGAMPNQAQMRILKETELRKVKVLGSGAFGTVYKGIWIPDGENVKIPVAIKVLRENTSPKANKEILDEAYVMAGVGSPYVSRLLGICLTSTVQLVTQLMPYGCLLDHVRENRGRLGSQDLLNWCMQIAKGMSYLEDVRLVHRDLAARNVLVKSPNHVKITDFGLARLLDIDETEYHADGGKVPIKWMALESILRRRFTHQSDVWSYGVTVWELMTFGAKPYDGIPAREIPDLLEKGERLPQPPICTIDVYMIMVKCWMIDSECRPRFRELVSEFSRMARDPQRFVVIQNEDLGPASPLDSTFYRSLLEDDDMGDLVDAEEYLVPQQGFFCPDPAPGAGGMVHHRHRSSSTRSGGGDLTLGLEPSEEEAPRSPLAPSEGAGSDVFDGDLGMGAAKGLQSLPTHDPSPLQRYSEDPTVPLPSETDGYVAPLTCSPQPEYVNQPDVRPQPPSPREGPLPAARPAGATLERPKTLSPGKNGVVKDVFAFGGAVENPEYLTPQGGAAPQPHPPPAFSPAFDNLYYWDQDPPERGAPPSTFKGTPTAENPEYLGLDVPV
Test [3] in a line: SK-BR-3 cell growth inhibitors, pilot screen, 24 h, human (AID 572;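 active = viability at or below 10% of carrier control in both of two separate runs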;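 also: compound exposure lasted between 18 and 24 h rather than exactly 24 h; 100% = carrier-treated control wells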). To be noted: SK-BR-3 viability, CellTiter-Glo luminescence, at 10 µM, stronger effect = lower value. (In general: In ATP-based viability assays light output follows the ATP content of the culture.)
Test [4] can be described thus: HUVEC growth inhibition – cell-based, human, primary screen (AID 575;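 active = viability at or below 30% in both replicate assays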;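 also: 100% = median of untreated cell wells with 0.1% DMSO on each plate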). To be noted: HUVEC proliferation, CellTiter-Glo luminescence, 72 h; at 10 µM; stronger effect = lower value. A digest of the protocol:
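Timing: 72 h treatment at 37 °C; material: HUVEC primary cells; technique: CellTiter-Glo luminescence measuring cellular ATP; controls: vehicle and MePR control wells; measure: percent of median DMSO-control luminescence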

Test [5] is described as follows: growth inhibitors of H69AR lung tumor, primary screen, human, duplicate replicates (AID 580;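 active = viability at or under a set limit in both replicates, limit being median viability minus 3 SD, cut at about 48% in these data, passing the limit was not always enough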;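 also: 100% = mean luminescence of untreated wells and 0% = no signal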). To be noted: H69AR lung tumor cells viability, ATP luminescence, 72 h; at 10 µM; stronger effect = lower value.
The nature of test [6]: reversal of MRP1-mediated doxorubicin resistance, pilot screen, H69AR cells, doxorubicin co-treatment (AID 601). To be noted: CellTiter-Glo, 72 h, at 10 µM; for differential viability (reversal): stronger effect = higher value.
The nature of test [7]: 384-well plate pilot, post-Golgi transport modulator project, inhibition of yeast transport mutant growth (AID 636; in the data active = inhibition above about 31%). To be noted: absorbance 615 nm, about 18 h, stronger effect = higher value.
Test [8] can be described thus: growth suppression of yeast trafficking mutant, preliminary HTS, modulators of trafficking downstream of Golgi apparatus project, 1536-format plate, OD 615 nm (AID 637; in the data active = inhibition above about 30%). The following applies: yeast transport mutant growth, absorbance 615 nm, 18 h; stronger effect = higher value.
Setting [9] is: H69AR cells + 2 uM doxorubicin, measured here: viability with 2 uM doxorubicin, stronger effect = lower value.
Setting [10] is: H69AR cells, compound alone cytotoxicity.

SMILES strings stand for the structures. The source made the active and inactive calls.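 The calls were made as follows, unless noted: active = viability loss from added drug above about 55%, and viability with drug at most 40%, in both replicates (limit read from the data, passing the limit was not always enough); inconclusive = both conditions met in only one replicate; inactive = neither replicate meets both conditions.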

One may read the viability as a read-out of living cells in per cent, often relative to untreated cells. The term inhibition denotes the relative decrease from the control value, in per cent. `CCOc1ccc(C(=O)CN2CCN(S(=O)(=O)c3ccc(OC)cc3)CC2)cc1`: the viability was 99.5% in test [1]; 99.5% (inactive) in test [3]; 91.2% (inactive) in test [4]; 86.7% (inactive) in test [5]; 94.7% in test [6] (setting [9]); 86.7% in test [6] (setting [10]). In addition, the Her2 level in test [2] is 88% (inactive). In addition, the differential viability (reversal) in test [6] (H69AR cells + 2 uM doxorubicin) is -8.05% (inactive). For the same compound, the inhibition in test [7] is -3.68% (inactive); in test [8] it was -8.33% (inactive).
Turning to `CC(=O)c1ccc(NC2OC(C)C(O)C(O)C2O)cc1` (stereo not given), the viability in test [1] was 121%; in test [3], 121% (inactive); in test [4], 100% (inactive); in test [5], 91.3% (inactive); in test [6] (setting [9]), 89.8%; in test [6] (setting [10]) it was 91.3%. The Her2 level in test [2] was 112% (inactive). For the same compound, in test [6] (H69AR cells + 2 uM doxorubicin), the differential viability (reversal) is 1.54% (inactive). Moreover, the results for the inhibition in test [7] and in test [8] were 2.24% (inactive) and -6.67% (inactive), respectively.
With `COc1ccc2c(c1OC)C(=O)OC2Nn1cncn1` (stereo not given), the viability in test [1] was 95.5%; in test [3], 95.5% (inactive); in test [4], 109% (inactive); in test [5], 103% (inactive); in test [6] (setting [9]) it was 99.3%; in test [6] (setting [10]), 103%. Besides, the Her2 level in test [2] is 96.5% (inactive). For the same compound, the differential viability (reversal) in test [6] (H69AR cells + 2 uM doxorubicin) is 3.5% (inactive). The inhibition in test [7] was -4.08% (inactive); in test [8] it was 0.33% (inactive).
Take `CC1=C(C#N)C(=O)NC(C)(C)C1`: the viability in test [1] is 114%; in test [3], 114% (inactive); in test [4], 91.8% (inactive); in test [5], 89.3% (inactive); in test [6] (setting [9]), 86.3%; in test [6] (setting [10]), 89.3%. The Her2 level in test [2] is 102% (inactive). Besides, the differential viability (reversal) in test [6] (H69AR cells + 2 uM doxorubicin) is 3.02% (inactive). In addition, the figures for the inhibition in test [7] and in test [8] were -6% (inactive) and 1.8% (inactive), respectively.
Regarding `Cc1cc2oc(=O)cc(CN3CCN(Cc4ccc5c(c4)OCO5)CC3)c2cc1C`, the viability in test [1] was 96.5%; in test [3] it was 96.5% (inactive); in test [4], 84.3% (inactive); in test [5] it was 80.6% (inactive); in test [6] (setting [9]), 80%; in test [6] (setting [10]), 80.6%. Further, the Her2 level in test [2] is 91.5% (inactive). Also, the differential viability (reversal) in test [6] (H69AR cells + 2 uM doxorubicin) is 0.615% (inactive). In addition, the inhibition in test [7] was -5.73% (inactive); in test [8], -1.29% (inactive).
Turning to `CCc1nc(C)c(-c2ccccc2)c(=O)[nH]1`, the viability in test [1] was 102%; in test [3], 102% (inactive); in test [4] it was 81.8% (inactive); in test [5], 113% (inactive); in test [6] (setting [9]), 87.2%; in test [6] (setting [10]), 113%. The Her2 level in test [2] was 120% (inactive). The differential viability (reversal) in test [6] (H69AR cells + 2 uM doxorubicin) is 25.6% (inactive). Moreover, the inhibition in test [7] was -3.2% (inactive); in test [8], -8.39% (inactive).
With `CCc1nc(N)c(C#N)c(-c2ccncc2)c1C`, the viability in test [1] was 102%; in test [3], 102% (inactive); in test [4], 89.2% (inactive); in test [5] it was 102% (inactive); in test [6] (setting [9]) it was 80.6%; in test [6] (setting [10]), 102%. Also, the Her2 level in test [2] was 95% (inactive). Also, the differential viability (reversal) in test [6] (H69AR cells + 2 uM doxorubicin) was 21.1% (inactive). Besides, the inhibition in test [7] is -4.27% (inactive); in test [8] it was -0.82% (inactive).
Take `Cc1noc(C)c1C(=O)OCC(=O)Nc1ccccc1C(=O)NC(C)c1ccccc1` (stereo not given): the viability in test [1] was 90.5%; in test [3] it was 90.5% (inactive); in test [4] it was 70.5% (inactive); in test [5], 87.2% (inactive); in test [6] (setting [9]) it was 94.1%; in test [6] (setting [10]), 87.2%. In addition, the Her2 level in test [2] was 86% (inactive). Besides, the differential viability (reversal) in test [6] (H69AR cells + 2 uM doxorubicin) was -6.91% (inactive). The inhibition is -4.93% (inactive) in test [7] and 6.72% (inactive) in test [8].
On to `CCCS(=O)(=O)N1CCCC(C(=O)N2CCC(Cc3ccccc3)CC2)C1` (stereo not given), for which the viability in test [1] was 91.5%; in test [3] it was 91.5% (inactive); in test [4], 85.9% (inactive); in test [5], 98.7% (inactive); in test [6] (setting [9]), 97.1%; in test [6] (setting [10]) it was 98.7%. The Her2 level in test [2] is 96.5% (inactive). In addition, the differential viability (reversal) in test [6] (H69AR cells + 2 uM doxorubicin) was 1.65% (inactive). Also, the inhibition in test [7] was -1.32% (inactive); in test [8] it was 4.92% (inactive).
In the case of `O=C(O)c1[nH]nc2c1COc1ccccc1-2`, the viability is 93.5% in test [1]; 93.5% (inactive) in test [3]; 109% (inactive) in test [4]; 100% (inactive) in test [5]; 93.3% in test [6] (setting [9]); 100% in test [6] (setting [10]). Also, the Her2 level in test [2] is 92% (inactive). In addition, the differential viability (reversal) in test [6] (H69AR cells + 2 uM doxorubicin) is 7.14% (inactive). The inhibition in test [7] was -0.92% (inactive); in test [8], 2.95% (inactive).
Take `COc1ccccc1-n1c(-c2cccnc2)n[nH]c1=S`: the viability in test [1] is 88%; in test [3] it was 88% (inactive); in test [4] it was 110% (inactive); in test [5], 109% (inactive); in test [6] (setting [9]) it was 102%; in test [6] (setting [10]) it was 109%. In test [2], the Her2 level is 109% (inactive). Besides, in test [6] (H69AR cells + 2 uM doxorubicin), the differential viability (reversal) was 6.74% (inactive). The figures for the inhibition in test [7] and in test [8] were -0.4% (inactive) and -2.95% (inactive), respectively.
As to `Cc1cc(C)nc(N2CCC(C(=O)NCc3cccc(C(F)(F)F)c3)CC2)n1`, the viability was 104% in test [1]; 104% (inactive) in test [3]; 76.6% (inactive) in test [4]; 91.1% (inactive) in test [5]; 86.2% in test [6] (setting [9]); 91.1% in test [6] (setting [10]). Also, in test [2], the Her2 level was 100% (inactive). Also, the differential viability (reversal) in test [6] (H69AR cells + 2 uM doxorubicin) was 4.94% (inactive). For the same compound, the inhibition in test [7] is -6.08% (inactive); in test [8], -2.33% (inactive).
As to `CCOC(=O)N1CCN(c2nc(-c3ccc(Cl)cc3)cs2)CC1`, the viability in test [1] was 79.5%; in test [3], 79.5% (inactive); in test [4] it was 98.3% (inactive); in test [5] it was 89.1% (inactive); in test [6] (setting [9]) it was 98.6%; in test [6] (setting [10]) it was 89.1%. Moreover, in test [2], the Her2 level is 125% (inactive). For the same compound, the differential viability (reversal) in test [6] (H69AR cells + 2 uM doxorubicin) was -9.49% (inactive). The inhibition was -4.23% (inactive) in test [7] and -7.83% (inactive) in test [8].
Regarding `COc1cccc(NC(=O)N2CCN(c3cccc(C)c3C)CC2)c1`, the viability was 102% in test [1]; 102% (inactive) in test [3]; 68.5% (inactive) in test [4]; 82.8% (inactive) in test [5]; 87.4% in test [6] (setting [9]); 82.8% in test [6] (setting [10]). Moreover, the Her2 level in test [2] is 72.5% (inactive). Besides, in test [6] (H69AR cells + 2 uM doxorubicin), the differential viability (reversal) is -4.58% (inactive). For the same compound, the inhibition in test [7] is 1.82% (inactive); in test [8], -3% (inactive).
